Results from ChEMBL document CHEMBL1122398, “Some biological properties of the impure dichloride salt of tetrakis[p-(dimethylamino)phenyl]ethylene and a pinacolone” (1983).
Several values for one entry are separate records, joined by “and”; a condition that tells them apart may be missing. Identical values can stand only once.

How the values were obtained:
Mus musculus [1] = test: Tested for anti-lymphosarcoma in mice at the dose of 10 mg/kg; format: functional
Procedure, shortened: (§1)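 Groups of five female C3H mice received 7.5×10^6 Gardner lymphosarcoma (6C3 HED) cells per mouse intraperitoneally. Starting 1 day later, mice were dosed subcutaneously on the lower back once daily for 5 days, with test material in saline or 10% (CH₃)₂SO. Control mice received vehicle only. Read-outs were average survival in days and the number of mice surviving 50 days.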

Mus musculus [2] = test: Tested for average survival days in control mice at a dose of 10 mg/Kg; format: functional; procedure, shortened: as §1
Mus musculus [3] = test: Tested for average survival days in control mice at a dose of 5 mg/Kg; format: functional; procedure, shortened: as §1
Mus musculus [4] = test: Number of mice with 50-day survival period after treating with 5 mg/Kg of compound out of 5 tested; format: functional; procedure, shortened: as §1
Mus musculus [5] = test: Number of mice with 50-day survival period in control group at a dose of 5 mg/Kg tested out of 5 mice treated; format: functional; procedure, shortened: as §1
Mus musculus [6] = test: Number of mice with 50-day survival period after treating with 10 mg/Kg of compound out of 5 tested; format: functional; procedure, shortened: as §1
Mus musculus [7] = test: Number of mice with 50-day survival period in control group at a dose of 10 mg/Kg tested out of 5 mice treated; format: functional; procedure, shortened: as §1
Mus musculus [8] = test: Tested for anti-lymphosarcoma activity in mice at the dose of 5 mg/kg by determining average survivals
Mus musculus [9] = test: Tested for anti-lymphosarcoma activity in mice at the dose of 10 mg/kg by determining average survivals; format: functional; procedure, shortened: as §1
Mus musculus [10] = species: Mus musculus; test: Tested for average survival days in mice (control); format: functional; procedure, shortened: as §1
Mus musculus [11] = species: Mus musculus; test: Tested for anti-lymphosarcoma activity in mice (control) with 50-day survival period out of 5 tested; format: functional; procedure, shortened: as §1

Compound | Average survival (Mus musculus [1]) [days] | Average survival (Mus musculus [2]) [days] | Average survival (Mus musculus [3]) [days] | No. of survivals (Mus musculus [4]) | No. of survivals (Mus musculus [5]) | No. of survivals (Mus musculus [6]) | No. of survivals (Mus musculus [7]) | Average survival (Mus musculus [8]) [days] | Average survival (Mus musculus [9]) | Average survival (Mus musculus [10]) | No. of survivals (Mus musculus [11])
CN(C)c1ccc(C(=C(c2ccc(N(C)C)cc2)c2ccc(N(C)C)cc2)c2ccc(N(C)C)cc2)cc1 | 37.6 | 14.8 | 14.8 | 1 | 0 | 4 | 0 | 21.5 |  |  | 
CN(C)c1ccc(C(=C2C=CC(=[N+](C)C)C=C2)C(=C2C=CC(=[N+](C)C)C=C2)c2ccc(N(C)C)cc2)cc1 |  |  |  |  |  | 4 |  |  | 37.6 days and 42.8 days | 14.8 days and 23 days | 
CN(C)c1ccc(C(=C2C=CC(=[N+](C)C)C=C2)C(c2ccc(N(C)C)cc2)c2ccc(N(C)C)cc2)cc1 |  |  |  |  |  | 0 |  | 13.2 |  | 12.2 days | 0
